Measured values as given in ChEMBL document CHEMBL1166008, “A new class of potential anti-tuberculosis agents: Synthesis and preliminary evaluation of novel acrylic acid ethyl ester derivatives” (Bioorg Med Chem, 2010).
Values after ≈ are worked out from the molar mass of the structure shown.

Key:
Staphylococcus aureus = assay: Antibacterial activity against Staphylococcus aureus ATCC 29213 after 18 to 24 hrs by microtiter plate method; assay type: functional
Procedure, shortened: (§1)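 Broth microdilution MIC in cation-adjusted Mueller–Hinton broth. Cultures grown statically overnight on tryptic soy agar at 35 °C. Plates incubated 18–24 h at 35 °C and scored growth/no growth. Tetracycline control included.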

Escherichia coli = assay: Antibacterial activity against Escherichia coli ATCC 25922 after 18 to 24 hrs by microtiter plate method; assay type: functional; procedure, shortened: as §1
[1] = system: Mycolicibacterium smegmatis; assay: Antimycobacterial activity against Mycobacterium smegmatis after 48 hrs by microtiter plate method; assay type: functional
Procedure, shortened: (§2)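 Broth microdilution MIC in Middlebrook 7H9 broth with 10% OADC. Mycobacterial cultures grown statically seven days in the same medium at 35 °C. Plates incubated 48 h at 35 °C and scored growth/no growth. Rifampin positive control.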

Bacillus cereus = assay: Antibacterial activity against Bacillus cereus after 18 to 24 hrs by microtiter plate method; assay type: functional; procedure, shortened: as §1
[2] = system: Mycobacterium intracellulare; assay: Antimycobacterial activity against Mycobacterium intracellular after 48 hrs by microtiter plate method; assay type: functional; procedure, shortened: as §2
Mycobacteroides chelonae = assay: Antimycobacterial activity against Mycobacterium chelonae after 48 hrs by microtiter plate method; assay type: functional; procedure, shortened: as §2
J774.A1 = assay: Cytotoxicity against mouse J774A1 cells after 24 hrs by trypan blue exclusion assay; assay type: cell-based; conditions: J774.A1, 24 h
Procedure, shortened: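 Murine J774A.1 monocytes seeded at 1 × 10^6/well in RPMI 1640. Next day, twofold dilutions of drug in PBS added. Following day, trypan blue added for 10 min, then dead (blue) and live cells counted in three fields per well. IC50 taken as concentration giving 50% dead cells.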

Mycobacterium avium = assay: Antimycobacterial activity against Mycobacterium avium after 48 hrs by microtiter plate method; assay type: functional; procedure, shortened: as §2
[3] = system: Mycobacterium tuberculosis; assay: Antimycobacterial activity against Mycobacterium tuberculosis H37Rv after 48 hrs by green fluorescent protein-based assay; assay type: functional
Procedure, shortened: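 M. tuberculosis H37Rv carrying high-copy pHIGH22 plasmid expressing GFP. Killing read as loss of GFP fluorescence. Isoniazid and rifampin positive controls.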

[4] = system: Mycolicibacterium fortuitum; assay: Antimycobacterial activity against Mycobacterium fortuitum after 48 hrs by microtiter plate method; assay type: functional; procedure, shortened: as §2
Mycobacterium kansasii = assay: Antimycobacterial activity against Mycobacterium kansasii after 48 hrs by microtiter plate method; assay type: functional; procedure, shortened: as §2

| Structure (SMILES) | MIC (Staphylococcus aureus) [µg/mL] | MIC (Escherichia coli) [µg/mL] | MIC [1] [µg/mL] | MIC (Bacillus cereus) [µg/mL] | MIC [2] [µg/mL] | MIC (Mycobacteroides chelonae) [µg/mL] | IC50 (J774.A1) [µg/mL] | MIC (Mycobacterium avium) [µg/mL] | MIC [3] [µg/mL] | MIC [4] [µg/mL] | MIC (Mycobacterium kansasii) [µg/mL] |
| --- | --- | --- | --- | --- | --- | --- | --- | --- | --- | --- | --- |
| CCOC(=O)/C=C\Sc1ccccc1C(C)C | > 128 | > 128 | > 128 | > 128 | – | – | – | – | – | – | – |
| CCOC(=O)/C=C\Oc1ccc(F)cc1 | > 128 | > 128 | > 128 | > 128 | – | – | – | – | – | – | – |
| CCOC(=O)/C=C\Oc1ccccc1C | > 128 | > 128 | > 128 | > 128 | – | – | – | – | – | – | – |
| CCOC(=O)/C=C\Oc1cccnc1 | > 128 | > 128 | > 128 | > 128 | – | – | – | – | – | – | – |
| CCOC(=O)/C=C\n1nnnc1SC | > 128 | > 128 | 128 (≈ 597 µM) | > 128 | – | – | – | – | – | – | – |
| CCOC(=O)/C=C\Sc1ccc2ccccc2c1 | 128 (≈ 495 µM) | > 128 | 64 (≈ 248 µM) | > 128 | – | – | – | – | – | – | – |
| CCOC(=O)/C=C\Sc1ccc(C(C)(C)C)cc1 | > 128 | > 128 | 16 (≈ 60.5 µM) | > 128 | 128 (≈ 484 µM) | 8 (≈ 30.3 µM) | 150 (≈ 567 µM) | 64 (≈ 242 µM) | 25 (≈ 94.6 µM) | 4 (≈ 15.1 µM) | 16 (≈ 60.5 µM) |
| CCOC(=O)/C=C\Sc1nc2ccccc2s1 | > 128 | > 128 | 32 (≈ 121 µM) | > 128 | 16 (≈ 60.3 µM) | 8 (≈ 30.1 µM) | 200 (≈ 754 µM) | 64 (≈ 241 µM) | 25 (≈ 94.2 µM) | 16 (≈ 60.3 µM) | 8 (≈ 30.1 µM) |
| CCOC(=O)/C=C\Oc1cc(OC)cc(OC)c1 | > 128 | > 128 | 128 (≈ 507 µM) | > 128 | – | – | – | – | – | – | – |
| CCOC(=O)/C=C\Oc1ccc(C(C)(C)C)cc1 | > 128 | > 128 | 128 (≈ 515 µM) | > 128 | – | – | – | – | – | – | – |
| CCOC(=O)/C=C\Oc1cccc(F)c1 | > 128 | > 128 | > 128 | > 128 | – | – | – | – | – | – | – |
| CCOC(=O)/C=C\Oc1cccc([N+](=O)[O-])c1 | 64 (≈ 270 µM) | > 128 | 64 (≈ 270 µM) | > 128 | – | – | – | – | – | – | – |
| CCOC(=O)/C=C\n1nnc2ccccc21 | > 128 | > 128 | > 128 | > 128 | – | – | – | – | – | – | – |
| CCOC(=O)/C=C\Sc1ncccn1 | > 128 | > 128 | 64 (≈ 304 µM) | > 128 | – | – | – | – | – | – | – |
| CCOC(=O)/C=C\Sc1ccccc1C(=O)OC | > 128 | > 128 | 64 (≈ 240 µM) | > 128 | – | – | – | – | – | – | – |
| CCOC(=O)/C=C\Sc1cccc2ccccc12 | > 128 | > 128 | 128 (≈ 495 µM) | > 128 | – | – | – | – | – | – | – |
| CCOC(=O)/C=C\n1ncc2ccccc21 | > 128 | > 128 | > 128 | > 128 | – | – | – | – | – | – | – |

| Structure (SMILES) | MIC (Staphylococcus aureus) [µg/mL] | MIC (Escherichia coli) [µg/mL] | MIC [1] [µg/mL] | MIC (Bacillus cereus) [µg/mL] | MIC [2] [µg/mL] | MIC (Mycobacteroides chelonae) [µg/mL] | IC50 (J774.A1) [µg/mL] | MIC (Mycobacterium avium) [µg/mL] | MIC [3] [µg/mL] | MIC [4] [µg/mL] | MIC (Mycobacterium kansasii) [µg/mL] |
| --- | --- | --- | --- | --- | --- | --- | --- | --- | --- | --- | --- |
| CCOC(=O)/C=C\Oc1ccccc1C(=O)OC | > 128 | > 128 | > 128 | > 128 | – | – | – | – | – | – | – |
| CCOC(=O)/C=C\Oc1cccc2ccccc12 | > 128 | > 128 | 64 (≈ 264 µM) | > 128 | – | – | – | – | – | – | – |
| CCOC(=O)/C=C\Oc1ccc2ccccc2c1 | > 128 | > 128 | 128 (≈ 528 µM) | > 128 | – | – | – | – | – | – | – |
| CCOC(=O)/C=C\Oc1nc2ccccc2s1 | > 128 | > 128 | 128 (≈ 513 µM) | > 128 | – | – | – | – | – | – | – |
| CCOC(=O)/C=C\Sc1ccc(O)cc1 | 128 (≈ 571 µM) | > 128 | 64 (≈ 285 µM) | 128 (≈ 571 µM) | – | – | – | – | – | – | – |
| CCOC(=O)/C=C\Sc1cccs1 | > 128 | > 128 | 128 (≈ 597 µM) | > 128 | – | – | – | – | – | – | – |
| CCOC(=O)/C=C\SC1CCCCC1 | > 128 | > 128 | > 128 | > 128 | – | – | – | – | – | – | – |
| CCOC(=O)/C=C\n1ccc2ccccc21 | > 128 | > 128 | > 128 | > 128 | – | – | – | – | – | – | – |
| CCOC(=O)/C=C\Sc1ccccn1 | > 128 | > 128 | 128 (≈ 612 µM) | > 128 | – | – | – | – | – | – | – |
| CCOC(=O)/C=C\n1ccnc1 | > 128 | > 128 | > 128 | > 128 | – | – | – | – | – | – | – |
| CCOC(=O)/C=C\Oc1ccc(C(N)=O)cc1 | > 128 | > 128 | > 128 | > 128 | – | – | – | – | – | – | – |
| CCOC(=O)/C=C\n1cccn1 | > 128 | > 128 | > 128 | > 128 | – | – | – | – | – | – | – |
| CCOC(=O)/C=C\Oc1ccccc1C(C)C | > 128 | > 128 | > 128 | > 128 | – | – | – | – | – | – | – |
| CCOC(=O)/C=C\Oc1ccsc1C(=O)OC | > 128 | > 128 | > 128 | > 128 | – | – | – | – | – | – | – |
| NNC(=O)c1ccncc1 [ISONIAZID] | – | – | – | – | – | – | – | – | 0.25 (≈ 1.82 µM) | – | – |
| N#Cc1cccc(/C=C/SC2=NCCS2)c1 [PHENOTHIOSTYRENE] | > 128 | > 128 | 64 (≈ 260 µM) | > 128 | – | – | – | – | – | – | – |
| CO[C@H]1/C=C/O[C@@]2(C)Oc3c(C)c(O)c4c(O)c(c(/C=N/N5CCN(C)CC5)c(O)c4c3C2=O)NC(=O)/C(C)=C\C=C\[C@H](C)[C@H](O)[C@@H](C)[C@@H](O)[C@@H](C)[C@H](OC(C)=O)[C@@H]1C [RIFAMPIN] | – | – | 64 (≈ 77.8 µM) | – | – | – | – | – | < 0.03 | – | – |
